Data on eight molecules can be found in ChEMBL document CHEMBL4138185, “Investigation of the Physical and Bioactive Properties of Bromo- and Iodo-Containing Sponge-Derived Compounds Possessing an Oxyphenylethanamine Core” (J Nat Prod, 2017).

Holding throughout (format): organism-based
Common to all, as to settings: in vivo

Data set [1] relates to Yersinia pseudotuberculosis. Nature of the data set: Toxicity against Yersinia pseudotuberculosis harboring pYV deletion mutant at 60 uM measured after 8 hrs by MTT assay. The method, boiled down:
(§1)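 pYV− Y. pseudotuberculosis cultured in low-calcium media at 37 °C with test agent at 60 μM, kanamycin at 50 μg/mL, or DMSO. MTT added after 8 h of incubation; formazan absorbance at 570 nm taken as bacterial metabolic activity.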

The subject of data set [2] is Yersinia pseudotuberculosis. As to the kind of experiment: Growth inhibition of Yersinia pseudotuberculosis harboring pYV deletion mutant at 60 uM measured at 30 mins interval for 8 hrs. The method, boiled down:
(§2)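 Y. pseudotuberculosis strain lacking the T3SS-encoding virulence plasmid pYV (pYV−), grown in low-calcium media at 37 °C with test agent at 60 μM, kanamycin at 50 μg/mL, or DMSO. Growth followed by absorbance at 600 nm over 8 h.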

Data set [3] concerns Yersinia pseudotuberculosis. As to the kind of experiment: Toxicity against Yersinia pseudotuberculosis harboring pYV deletion mutant at 50 ug/ml measured after 8 hrs by MTT assay. The method, boiled down: as §1
(In general: Tetrazolium dyes change colour on reduction, which living cells bring about.)

The subject of data set [4] is Yersinia pseudotuberculosis. As to the kind of experiment: Growth inhibition of Yersinia pseudotuberculosis harboring pYV deletion mutant at 50 ug/ml measured at 30 mins interval for 8 hrs. In short, it runs like this:
as §2

In the case of `CCC(=O)N(C)CCc1ccc(OCCCNC(=O)Cc2ccc(O)cc2)c(Br)c1`, the Activity result in data set [1] is listed as “Non-Toxic”. Further, the “growth inhibition (GI)” value in data set [2] is on record as “Non-Toxic”.

As to `COc1c(Br)cc(CC(O)C(=O)NCCc2ccc(O)c(I)c2)cc1Br` (stereo unspecified), the Activity entry in data set [1] is given as “Non-Toxic”. Moreover, the “growth inhibition (GI)” value in data set [2] is “Non-Toxic”.

For `CCC(=O)N(C)CCc1cc(Br)c(OCCCNC(=O)Cc2ccc(O)cc2)c(I)c1`, the Activity entry in data set [1] is recorded as “Non-Toxic”. In addition, the “growth inhibition (GI)” value in data set [2] is reported as “Non-Toxic”.

As for `CCC(=O)N(C)CCc1ccc(OCCCN(C)C(=O)Cc2ccc(O)cc2)c(Br)c1`, in data set [1], the Activity entry is “Non-Toxic”. Also, the “growth inhibition (GI)” value in data set [2] is “Non-Toxic”.

On to `CCC(=O)N(C)CCc1ccc(OCCCNC(=O)Cc2ccc(O)cc2)c(I)c1`, for which the Activity entry in data set [1] is reported as “Non-Toxic”. Besides, the “growth inhibition (GI)” value in data set [2] is “Non-Toxic”.

As for `CCC(=O)N(C)CCc1cc(Br)c(OCCCNC(=O)Cc2ccc(O)cc2)c(Br)c1`, in data set [1], the Activity result is reported as “Non-Toxic”. The “growth inhibition (GI)” value in data set [2] is reported as “Non-Toxic”.

Take `COc1c(Br)cc(CC(O)C(=O)NCCc2ccc(O)c(Br)c2)cc1Br` (stereo unspecified): in data set [1], the Activity result was “Non-Toxic”. The “growth inhibition (GI)” value in data set [2] is “Non-Toxic”.

Take `NC[C@H]1O[C@H](O[C@H]2[C@H](O)[C@@H](O[C@H]3O[C@H](CO)[C@@H](O)[C@H](N)[C@H]3O)[C@H](N)C[C@@H]2N)[C@H](O)[C@@H](O)[C@@H]1O` [KANAMYCIN]: in data set [3], the Activity entry is listed as “Non-Toxic”. The “growth inhibition (GI)” value in data set [4] is “Non-Toxic”.
